Laboratory results published in ChEMBL document CHEMBL2375276, “Antibacterial oxazolidinone analogues having a N-hydroxyacetyl-substituted seven-membered [1,2,5]triazepane or [1,2,5]oxadiazepane C-ring unit” (Eur J Med Chem, 2013).
≈ marks a conversion by molar mass, not a printed value.

target: Cytochrome P450 2D6 (Homo sapiens, UniProt P10635); assay: Inhibition of human CYP2D6 assessed as dextromethorphan O-demethylation after 20 mins by LC/MS/MS analysis; type: ADME; conditions: not given
Method in brief: (§1)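 Human liver microsomes (0.2 mg protein/mL) with 1 mM NADPH in 50 mM HEPES pH 7.4, 10 mM MgCl2, 0.1 mM EDTA. After centrifugation, supernatant metabolite measured by LC/MS/MS. Standard curve from authentic metabolite cocktail added to unincubated reaction mix.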

Sequence of Cytochrome P450 2D6 (P10635 whole entry): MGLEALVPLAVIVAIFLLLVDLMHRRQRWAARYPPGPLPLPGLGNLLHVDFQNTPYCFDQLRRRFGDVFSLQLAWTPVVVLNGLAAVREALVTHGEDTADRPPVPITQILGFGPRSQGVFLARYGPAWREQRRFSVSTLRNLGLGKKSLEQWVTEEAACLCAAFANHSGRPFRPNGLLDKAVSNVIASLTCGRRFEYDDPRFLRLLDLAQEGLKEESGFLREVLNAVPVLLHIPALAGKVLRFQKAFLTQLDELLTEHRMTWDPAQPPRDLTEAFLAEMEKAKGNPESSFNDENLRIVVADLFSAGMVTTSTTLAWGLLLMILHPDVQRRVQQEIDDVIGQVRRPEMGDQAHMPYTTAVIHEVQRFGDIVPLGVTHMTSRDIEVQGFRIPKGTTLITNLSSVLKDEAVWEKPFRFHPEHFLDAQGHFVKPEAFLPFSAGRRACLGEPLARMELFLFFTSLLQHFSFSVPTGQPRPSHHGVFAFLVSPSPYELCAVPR

Row | Structure (SMILES) | IC50
1 | CC(=O)NC[C@H]1CN(c2ccc(N3CCN(C(=O)CO)CC3)c(F)c2)C(=O)O1 [EPEREZOLID] | > 20 µM
2 | CC(=O)NC[C@H]1CN(c2ccc(N3CCOCC3)c(F)c2)C(=O)O1 [LINEZOLID] | > 20 µM

test system: Enterococcus faecalis; assay: Antibacterial activity against Enterococcus faecalis SR1004 clinical isolate assessed as growth inhibition by CLSI broth microdilution method; type: functional; conditions: not given
Method in brief: (§2)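 MIC by CLSI broth microdilution in cation-adjusted Mueller-Hinton broth; S. pneumoniae medium supplemented with 5% lysed horse blood.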

Row | Structure (SMILES) | MIC
3 | CC(=O)NC[C@H]1CN(c2ccc(N3CCN(C(=O)CO)CC3)c(F)c2)C(=O)O1 [EPEREZOLID] | 1 µg/mL (≈ 2.54 µM)

test system: Haemophilus influenzae; assay: Antibacterial activity against Haemophilus influenzae SR27914 clinical isolate assessed as growth inhibition by CLSI broth microdilution method; type: functional; conditions: not given
Method in brief: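 MIC by CLSI broth microdilution using Haemophilus test medium.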

Row | Structure (SMILES) | MIC
4 | CC(=O)NC[C@H]1CN(c2ccc(N3CCN(C(=O)CO)CC3)c(F)c2)C(=O)O1 [EPEREZOLID] | 4 µg/mL (≈ 10.1 µM)
5 | CC(=O)NC[C@H]1CN(c2ccc(N3CCOCC3)c(F)c2)C(=O)O1 [LINEZOLID] | 16 µg/mL (≈ 47.4 µM)

test system: Staphylococcus aureus; assay: Antibacterial activity against methicillin-resistant Staphylococcus aureus SR3637 infected in JCL/ICR mouse systemic infection model assessed as mortality administered as po measured over 7 days; type: functional; conditions: 168 h
Method in brief: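 Five-week-old male JCL/ICR mice (20–25 g), five per group. Infected intraperitoneally with 0.5 or 1.0 mL bacterial suspension (about 100× LD50). Oral dosing 1 h post-infection. Mortality followed 7 days; ED50 with 95% confidence limits by logit method.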

Row | Structure (SMILES) | ED50
6 | CC(=O)NC[C@H]1CN(c2ccc(N3CCN(C(=O)CO)CC3)c(F)c2)C(=O)O1 [EPEREZOLID] | 4.76 mg/kg
7 | CC(=O)NC[C@H]1CN(c2ccc(N3CCOCC3)c(F)c2)C(=O)O1 [LINEZOLID] | 2.02 mg/kg

test system: Staphylococcus aureus; assay: Antibacterial activity against methicillin-resistant Staphylococcus aureus SR3637 infected in JCL/ICR mouse systemic infection model assessed as mortality administered as iv measured over 7 days; type: functional; conditions: 168 h
Method in brief: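 Five-week-old male JCL/ICR mice (20–25 g), five per group. Infected intraperitoneally with 0.5 or 1.0 mL bacterial suspension (about 100× LD50). Intravenous dosing 1 h post-infection. Mortality followed 7 days; ED50 with 95% confidence limits by logit method.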

Row | Structure (SMILES) | ED50
8 | CC(=O)NC[C@H]1CN(c2ccc(N3CCN(C(=O)CO)CC3)c(F)c2)C(=O)O1 [EPEREZOLID] | 1.85 mg/kg
9 | CC(=O)NC[C@H]1CN(c2ccc(N3CCOCC3)c(F)c2)C(=O)O1 [LINEZOLID] | 1.73 mg/kg

target: T1, Cytochrome P450 1A2 (Homo sapiens, UniProt P05177); assay: Inhibition of human CYP1A2 assessed as ethoxyresorufin O-deethylation after 20 mins by fluorescence plate reader analysis; type: ADME; conditions: not given
T1 sequence (P05177 whole entry): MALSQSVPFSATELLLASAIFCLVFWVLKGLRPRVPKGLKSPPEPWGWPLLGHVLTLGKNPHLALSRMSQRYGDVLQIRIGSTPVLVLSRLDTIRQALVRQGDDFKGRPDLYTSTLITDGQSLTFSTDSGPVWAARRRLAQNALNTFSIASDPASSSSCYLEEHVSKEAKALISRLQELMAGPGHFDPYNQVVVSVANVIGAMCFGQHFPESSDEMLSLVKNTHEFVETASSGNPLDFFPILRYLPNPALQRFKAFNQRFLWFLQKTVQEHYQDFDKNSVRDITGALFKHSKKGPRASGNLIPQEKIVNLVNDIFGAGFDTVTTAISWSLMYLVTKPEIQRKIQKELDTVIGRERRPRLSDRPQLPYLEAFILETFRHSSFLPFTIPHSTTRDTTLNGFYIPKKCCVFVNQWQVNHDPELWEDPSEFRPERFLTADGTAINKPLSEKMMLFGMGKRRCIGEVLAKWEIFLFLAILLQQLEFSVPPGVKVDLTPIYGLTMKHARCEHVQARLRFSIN
Method in brief: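 Human liver microsomes (0.2 mg protein/mL) with 1 mM NADPH in 50 mM HEPES pH 7.4, 10 mM MgCl2, 0.1 mM EDTA. After centrifugation, supernatant read on a fluorescence plate reader. Standard curve from authentic metabolite added to unincubated reaction mix.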

Row | Structure (SMILES) | IC50
10 | CC(=O)NC[C@H]1CN(c2ccc(N3CCN(C(=O)CO)CC3)c(F)c2)C(=O)O1 [EPEREZOLID] | > 20 µM
11 | CC(=O)NC[C@H]1CN(c2ccc(N3CCOCC3)c(F)c2)C(=O)O1 [LINEZOLID] | > 20 µM

test system: Staphylococcus aureus; assay: Antibacterial activity against Staphylococcus aureus SR20549 clinical isolate assessed as growth inhibition by CLSI broth microdilution method; type: functional; conditions: not given; method in brief: as §2

Row | Structure (SMILES) | MIC
12 | CC(=O)NC[C@H]1CN(c2ccc(N3CCN(C(=O)CO)CC3)c(F)c2)C(=O)O1 [EPEREZOLID] | 1 µg/mL (≈ 2.54 µM)

test system: Moraxella catarrhalis; assay: Antibacterial activity against Moraxella catarrhalis SR26840 clinical isolate assessed as growth inhibition by CLSI broth microdilution method; type: functional; conditions: not given; method in brief: as §2

Row | Structure (SMILES) | MIC
13 | CC(=O)NC[C@H]1CN(c2ccc(N3CCN(C(=O)CO)CC3)c(F)c2)C(=O)O1 [EPEREZOLID] | 8 µg/mL (≈ 20.3 µM)
14 | CC(=O)NC[C@H]1CN(c2ccc(N3CCOCC3)c(F)c2)C(=O)O1 [LINEZOLID] | 8 µg/mL (≈ 23.7 µM)

target: T2, MAO-A (Rattus norvegicus, UniProt P21396); assay: Inhibition of MAO-A in rat forebrain using [14C]5-HT as substrate at 30 uM incubated for 20 mins prior to substrate addition measured after 5 mins by liquid scintillation counting analysis relative to control; type: tissue-based; conditions: probe [14C]5-HT
T2 sequence (P21396 whole entry): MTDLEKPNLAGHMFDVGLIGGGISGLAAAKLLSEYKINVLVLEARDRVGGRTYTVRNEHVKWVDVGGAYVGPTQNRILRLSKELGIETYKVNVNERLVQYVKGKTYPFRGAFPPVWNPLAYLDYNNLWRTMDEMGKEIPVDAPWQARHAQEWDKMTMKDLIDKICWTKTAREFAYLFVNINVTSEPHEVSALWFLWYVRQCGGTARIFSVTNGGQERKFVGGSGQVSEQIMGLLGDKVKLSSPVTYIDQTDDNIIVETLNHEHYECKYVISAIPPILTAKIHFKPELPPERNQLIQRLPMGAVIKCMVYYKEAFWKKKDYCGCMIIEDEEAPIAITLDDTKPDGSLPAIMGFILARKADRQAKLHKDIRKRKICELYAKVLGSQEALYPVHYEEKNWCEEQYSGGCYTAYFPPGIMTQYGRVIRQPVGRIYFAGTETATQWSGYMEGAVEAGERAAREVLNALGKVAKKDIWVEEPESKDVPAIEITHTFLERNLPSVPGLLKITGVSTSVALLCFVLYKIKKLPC

Row | Structure (SMILES) | inhibition at 5 min, 30 µM
15 | CC(=O)NC[C@H]1CN(c2ccc(N3CCN(C(=O)CO)CC3)c(F)c2)C(=O)O1 [EPEREZOLID] | 53.6%
16 | CC(=O)NC[C@H]1CN(c2ccc(N3CCOCC3)c(F)c2)C(=O)O1 [LINEZOLID] | 61.3%

test system: Staphylococcus aureus; assay: Antibacterial activity against methicillin-resistant Staphylococcus aureus SR3637 assessed as growth inhibition by CLSI broth microdilution method; type: functional; conditions: not given
Method in brief: (§3)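 MIC by CLSI broth microdilution in cation-adjusted Mueller-Hinton broth. Lowest concentration inhibiting growth taken as MIC.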

Row | Structure (SMILES) | MIC
17 | CC(=O)NC[C@H]1CN(c2ccc(N3CCN(C(=O)CO)CC3)c(F)c2)C(=O)O1 [EPEREZOLID] | 1 µg/mL (≈ 2.54 µM)

test system: Enterococcus faecium; assay: Antibacterial activity against Enterococcus faecium SR7940 clinical isolate assessed as growth inhibition by CLSI broth microdilution method; type: functional; conditions: not given; method in brief: as §2

Row | Structure (SMILES) | MIC
18 | CC(=O)NC[C@H]1CN(c2ccc(N3CCN(C(=O)CO)CC3)c(F)c2)C(=O)O1 [EPEREZOLID] | 2 µg/mL (≈ 5.07 µM)
19 | CC(=O)NC[C@H]1CN(c2ccc(N3CCOCC3)c(F)c2)C(=O)O1 [LINEZOLID] | 2 µg/mL (≈ 5.93 µM)

target: Cytochrome P450 3A4 (Homo sapiens, UniProt P08684); assay: Inhibition of human CYP3A4 assessed as terfenadine hydroxylation after 20 mins by LC/MS/MS analysis; type: ADME; conditions: not given; method in brief: as §1
Sequence (P08684 whole entry): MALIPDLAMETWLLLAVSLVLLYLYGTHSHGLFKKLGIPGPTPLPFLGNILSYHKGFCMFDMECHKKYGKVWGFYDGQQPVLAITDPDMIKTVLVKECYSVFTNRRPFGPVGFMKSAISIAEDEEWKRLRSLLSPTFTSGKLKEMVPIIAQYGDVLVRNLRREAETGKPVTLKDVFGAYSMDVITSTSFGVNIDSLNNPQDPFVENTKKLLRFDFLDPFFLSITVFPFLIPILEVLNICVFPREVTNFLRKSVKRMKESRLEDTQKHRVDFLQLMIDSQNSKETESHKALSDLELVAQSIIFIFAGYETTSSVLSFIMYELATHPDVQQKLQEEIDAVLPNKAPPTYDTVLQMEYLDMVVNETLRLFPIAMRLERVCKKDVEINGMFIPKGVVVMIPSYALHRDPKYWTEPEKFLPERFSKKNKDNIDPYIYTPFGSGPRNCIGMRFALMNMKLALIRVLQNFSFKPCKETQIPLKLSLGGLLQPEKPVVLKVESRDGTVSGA

Row | Structure (SMILES) | IC50
20 | CC(=O)NC[C@H]1CN(c2ccc(N3CCN(C(=O)CO)CC3)c(F)c2)C(=O)O1 [EPEREZOLID] | > 20 µM
21 | CC(=O)NC[C@H]1CN(c2ccc(N3CCOCC3)c(F)c2)C(=O)O1 [LINEZOLID] | > 20 µM

test system: Staphylococcus aureus; assay: Antibacterial activity against linezolid-resistant Staphylococcus aureus NRS271 assessed as growth inhibition by CLSI broth microdilution method; type: functional; conditions: not given; method in brief: as §3

Row | Structure (SMILES) | MIC
22 | CC(=O)NC[C@H]1CN(c2ccc(N3CCN(C(=O)CO)CC3)c(F)c2)C(=O)O1 [EPEREZOLID] | 32 µg/mL (≈ 81.1 µM)
23 | CC(=O)NC[C@H]1CN(c2ccc(N3CCOCC3)c(F)c2)C(=O)O1 [LINEZOLID] | 32 µg/mL (≈ 94.9 µM)

test system: Staphylococcus aureus; assay: Antibacterial activity against Staphylococcus aureus Smith assessed as growth inhibition by CLSI broth microdilution method; type: functional; conditions: not given; method in brief: as §2

Row | Structure (SMILES) | MIC
24 | CC(=O)NC[C@H]1CN(c2ccc(N3CCN(C(=O)CO)CC3)c(F)c2)C(=O)O1 [EPEREZOLID] | 1 µg/mL (≈ 2.54 µM)

test system: Streptococcus pneumoniae; assay: Antibacterial activity against Streptococcus pneumoniae SR26207 clinical isolate assessed as growth inhibition by CLSI broth microdilution method; type: functional; conditions: not given; method in brief: as §2

Row | Structure (SMILES) | MIC
25 | CC(=O)NC[C@H]1CN(c2ccc(N3CCN(C(=O)CO)CC3)c(F)c2)C(=O)O1 [EPEREZOLID] | 0.125 µg/mL (≈ 0.317 µM)

target: T3, MAO-B (Rattus norvegicus, UniProt P19643); assay: Inhibition of MAO-B in rat forebrain using [14C]PEA as substrate at 30 uM incubated for 20 mins prior to substrate addition measured after 10 mins by liquid scintillation counting analysis relative to control; type: tissue-based; conditions: probe [14C]PEA
T3 sequence (P19643 whole entry): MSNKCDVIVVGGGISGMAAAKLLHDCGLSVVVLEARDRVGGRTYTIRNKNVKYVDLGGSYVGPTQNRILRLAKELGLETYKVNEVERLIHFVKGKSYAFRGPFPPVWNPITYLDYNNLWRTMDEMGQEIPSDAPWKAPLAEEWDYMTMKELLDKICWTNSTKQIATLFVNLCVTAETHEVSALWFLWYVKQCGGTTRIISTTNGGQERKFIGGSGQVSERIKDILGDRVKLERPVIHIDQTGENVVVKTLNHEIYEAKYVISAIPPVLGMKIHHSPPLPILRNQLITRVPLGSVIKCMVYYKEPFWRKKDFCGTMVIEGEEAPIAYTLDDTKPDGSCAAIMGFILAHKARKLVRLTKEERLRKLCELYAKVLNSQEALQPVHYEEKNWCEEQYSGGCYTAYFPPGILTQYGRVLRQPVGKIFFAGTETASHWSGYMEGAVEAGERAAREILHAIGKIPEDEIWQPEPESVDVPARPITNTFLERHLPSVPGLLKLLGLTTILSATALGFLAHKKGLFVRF

Row | Structure (SMILES) | inhibition at 10 min, 30 µM
26 | CC(=O)NC[C@H]1CN(c2ccc(N3CCN(C(=O)CO)CC3)c(F)c2)C(=O)O1 [EPEREZOLID] | 20.2%
27 | CC(=O)NC[C@H]1CN(c2ccc(N3CCOCC3)c(F)c2)C(=O)O1 [LINEZOLID] | 70.4%

target: Cytochrome P450 2C9 (Homo sapiens, UniProt P11712); assay: Inhibition of human CYP2C9 assessed as tolbutamide hydroxylation after 20 mins by LC/MS/MS analysis; type: ADME; conditions: not given; method in brief: as §1
Sequence (P11712 whole entry): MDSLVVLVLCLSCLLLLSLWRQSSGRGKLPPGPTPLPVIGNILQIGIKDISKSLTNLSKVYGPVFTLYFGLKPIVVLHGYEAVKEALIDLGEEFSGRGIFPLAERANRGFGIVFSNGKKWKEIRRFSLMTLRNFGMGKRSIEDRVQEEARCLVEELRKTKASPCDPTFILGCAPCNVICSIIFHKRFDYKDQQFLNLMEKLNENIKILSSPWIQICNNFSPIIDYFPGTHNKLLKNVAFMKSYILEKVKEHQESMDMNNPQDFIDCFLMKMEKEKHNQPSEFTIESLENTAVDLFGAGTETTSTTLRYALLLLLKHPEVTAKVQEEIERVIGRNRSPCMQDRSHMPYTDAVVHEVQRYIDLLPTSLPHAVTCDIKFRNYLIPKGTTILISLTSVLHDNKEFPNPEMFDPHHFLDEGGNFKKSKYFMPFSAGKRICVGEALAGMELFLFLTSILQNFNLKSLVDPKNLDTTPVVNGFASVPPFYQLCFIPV

Row | Structure (SMILES) | IC50
28 | CC(=O)NC[C@H]1CN(c2ccc(N3CCN(C(=O)CO)CC3)c(F)c2)C(=O)O1 [EPEREZOLID] | > 20 µM
29 | CC(=O)NC[C@H]1CN(c2ccc(N3CCOCC3)c(F)c2)C(=O)O1 [LINEZOLID] | > 20 µM
